Laboratory results as given in ChEMBL document CHEMBL4138300 (ACS Med Chem Lett, 2018).
Activity calls are given as the source filed them. The calls are words filed in the database; no cut-off is given here.

Assays:
[1] = tested on: Pfeiffer; test: Cytotoxicity against human Pfeiffer cells assessed as decrease in cell viability after 5 days by CellTiter-Glo reagent based luminescence assay; assay type: functional; conditions: 120 h
[2] = target: EZH2 (Homo sapiens); test: Inhibition of human N-terminal His-tagged EZH2/flag-tagged EED/SUZ12/AEBP2/RBAP48 A677G mutant (2 to end residues) expressed in baculovirus infected Sf9 insect cells using histone H3 (1 to 50 residues)-GGK as substrate after 2 hrs in presence of SAM by fluorescence assay
[3] = Stability of the compound in human liver microsomes; assay type: ADME, microsome
[4] = Stability of the compound in rat liver microsomes; assay type: ADME, microsome
[5] = Half life in human liver microsomes; assay type: ADME, microsome
[6] = Half life in rat liver microsomes; assay type: ADME, microsome
[7] = AUC (0 to t) in ICR mouse at 10 mg/kg administered via oral gavage; assay type: ADME, organism-based; conditions: in vivo
Method in brief: (§1)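 Single oral dose given as a CMC-Na suspension: rats 5 mg/kg, mice 10 mg/kg. Oral bioavailability was set against the matching iv arm (rats 0.5 mg/kg, mice 1.0 mg/kg).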

[8] = Cmax in Sprague-Dawley rat at 5 mg/kg administered via oral gavage; assay type: ADME, organism-based; design: dose 5 mg/kg, route oral; conditions: in vivo; method in brief: as §1
[9] = AUC (0 to t) in Sprague-Dawley rat at 5 mg/kg administered via oral gavage; assay type: ADME, organism-based; conditions: in vivo; method in brief: as §1
[10] = Half life in Sprague-Dawley rat at 5 mg/kg administered via oral gavage; assay type: ADME, organism-based; conditions: in vivo; method in brief: as §1
[11] = Apparent clearance during terminal phase in Sprague-Dawley rat at 5 mg/kg administered via oral gavage; assay type: ADME, organism-based; conditions: in vivo, read-out: CLz/F; method in brief: as §1
[12] = Apparent volume of distribution during terminal phase in Sprague-Dawley rat at 5 mg/kg administered via oral gavage; assay type: ADME, organism-based; conditions: in vivo, read-out: Vz/F; method in brief: as §1
[13] = Mean residence time (0 to infinity) in Sprague-Dawley rat at 5 mg/kg administered via oral gavage; assay type: ADME, organism-based; conditions: in vivo; method in brief: as §1
[14] = Oral bioavailability in Sprague-Dawley rat at 5 mg/kg administered via gavage; assay type: ADME, organism-based; conditions: in vivo; method in brief: as §1
[15] = AUC (0 to t) in Sprague-Dawley rat at 0.5 mg/kg, iv; assay type: ADME, organism-based; conditions: in vivo
Method in brief: (§2)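 Single intravenous dose: rats 0.5 mg/kg, mice 1.0 mg/kg. Plasma exposure and terminal-phase parameters were calculated from the concentration–time profile. These serve as the iv reference for bioavailability.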

[16] = tested on: Rattus norvegicus; test: Apparent volume of distribution during terminal phase in Sprague-Dawley rat at 0.5 mg/kg, iv; assay type: ADME, organism-based; conditions: in vivo; method in brief: as §2
[17] = Mean residence time (0 to infinity) in Sprague-Dawley rat at 0.5 mg/kg, iv; assay type: ADME, organism-based; conditions: in vivo; method in brief: as §2
[18] = Cmax in ICR mouse at 10 mg/kg administered via oral gavage; assay type: ADME, organism-based; design: dose 10 mg/kg, route oral; conditions: in vivo; method in brief: as §1
[19] = Half life in ICR mouse at 10 mg/kg administered via oral gavage; assay type: ADME, organism-based; conditions: in vivo; method in brief: as §1
[20] = Apparent clearance during terminal phase in ICR mouse at 10 mg/kg administered via oral gavage; assay type: ADME, organism-based; conditions: in vivo, read-out: CLz/F; method in brief: as §1
[21] = Apparent volume of distribution during terminal phase in ICR mouse at 10 mg/kg administered via oral gavage; assay type: ADME, organism-based; conditions: in vivo, read-out: Vz/F; method in brief: as §1
[22] = Mean residence time (0 to infinity) in ICR mouse at 10 mg/kg administered via oral gavage; assay type: ADME, organism-based; conditions: in vivo; method in brief: as §1
[23] = Oral bioavailability in ICR mouse at 10 mg/kg administered via gavage; assay type: ADME, organism-based; conditions: in vivo; method in brief: as §1
[24] = AUC (0 to t) in ICR mouse at 1 mg/kg, iv; assay type: ADME, organism-based; conditions: in vivo; method in brief: as §2
[25] = tested on: Mus musculus; test: Apparent volume of distribution during terminal phase in ICR mouse at 1 mg/kg, iv; assay type: ADME, organism-based; conditions: in vivo; method in brief: as §2
[26] = Mean residence time (0 to infinity) in ICR mouse at 1 mg/kg, iv; assay type: ADME, organism-based; conditions: in vivo; method in brief: as §2
[27] = Protein binding in human plasma; assay type: ADME, cell-free; conditions: read-out: PPB (converted)
[28] = Protein binding in rat plasma; assay type: ADME, cell-free; conditions: read-out: PPB (converted)
[29] = Protein binding in mouse plasma; assay type: ADME, cell-free; conditions: read-out: PPB (converted)
[30] = target: T1, Histone-lysine N-methyltransferase EZH2 (Homo sapiens, UniProt Q15910); test: Inhibition of EZH2 in human Pfeiffer cells assessed as reduction in H3K27 trimethylation after 3 days by Western blot analysis; assay type: cell-based
[31] = target: T1, Histone-lysine N-methyltransferase EZH2; test: Inhibition of EZH2 in human WSU-DLCL2 cells assessed as reduction in H3K27 trimethylation after 3 days by Western blot analysis; assay type: cell-based
Target sequence in this assay (Q15910 whole entry): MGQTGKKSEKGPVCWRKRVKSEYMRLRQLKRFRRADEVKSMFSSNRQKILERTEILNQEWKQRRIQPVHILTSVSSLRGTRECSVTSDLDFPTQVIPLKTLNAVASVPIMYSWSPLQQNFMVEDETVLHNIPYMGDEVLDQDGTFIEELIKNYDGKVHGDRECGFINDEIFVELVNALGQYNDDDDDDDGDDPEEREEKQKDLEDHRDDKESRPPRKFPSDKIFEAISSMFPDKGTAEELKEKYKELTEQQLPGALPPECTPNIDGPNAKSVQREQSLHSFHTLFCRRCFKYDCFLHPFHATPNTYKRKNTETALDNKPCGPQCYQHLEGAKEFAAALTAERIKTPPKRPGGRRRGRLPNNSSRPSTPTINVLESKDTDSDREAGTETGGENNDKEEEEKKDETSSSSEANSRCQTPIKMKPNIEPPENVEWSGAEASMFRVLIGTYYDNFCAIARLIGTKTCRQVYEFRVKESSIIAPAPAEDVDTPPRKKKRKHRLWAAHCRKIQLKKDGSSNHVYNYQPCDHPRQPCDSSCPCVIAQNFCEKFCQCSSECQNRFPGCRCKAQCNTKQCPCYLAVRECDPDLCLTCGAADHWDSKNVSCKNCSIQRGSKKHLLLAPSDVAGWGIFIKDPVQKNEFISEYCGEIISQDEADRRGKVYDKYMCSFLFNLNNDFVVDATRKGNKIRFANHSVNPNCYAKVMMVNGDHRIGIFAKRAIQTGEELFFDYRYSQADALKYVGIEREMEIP

[32] = tested on: Pfeiffer; test: Antitumor activity against human Pfeiffer cells xenografted in athymic nude mouse assessed as tumor growth inhibition administered po qd for 20 days measured twice per week; assay type: functional, organism-based
Method in brief: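 Pfeiffer xenografts were grown to about 150-200 mm³ before dosing. Compound was given orally once daily for 20 days at 10, 30 or 100 mg/kg. A reference EZH2 inhibitor (100 mg/kg) was run alongside. Tumor size reduction was the efficacy read-out.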

[33] = tested on: Pfeiffer; test: Antitumor activity against human Pfeiffer cells xenografted in athymic nude mouse assessed as tumor growth inhibition at 10 mg/kg, po qd administered for 20 days measured twice per week; assay type: functional; conditions: 480 h, read-out: TGI
Method in brief: (§3)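 Pfeiffer xenografts were grown to about 150-200 mm³ before dosing. The compound was given orally once daily for 20 days at the dose in each line (10, 30 or 100 mg/kg), with a reference EZH2 inhibitor dosed at 100 mg/kg. Tumor growth inhibition was expressed as percent reduction in tumor size.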

[34] = tested on: Pfeiffer; test: Antitumor activity against human Pfeiffer cells xenografted in athymic nude mouse assessed as tumor growth inhibition at 30 mg/kg, po qd administered for 20 days measured twice per week; assay type: functional; conditions: 480 h, read-out: TGI; method in brief: as §3
[35] = tested on: Pfeiffer; test: Antitumor activity against human Pfeiffer cells xenografted in athymic nude mouse assessed as tumor growth inhibition at 100 mg/kg, po qd administered for 20 days measured twice per week; assay type: functional; method in brief: as §3
[36] = tested on: Mus musculus; test: Toxicity in athymic nude mouse xenografted with human Pfeiffer cells assessed as body weight loss at 10 to 100 mg/kg, po qd administered for 20 days measured twice per week; assay type: organism-based; conditions: in vivo, 480 h

CCN(c1cc2oc(C3CC3)cc2c(C(=O)NCc2c(OC)cc(C)[nH]c2=O)c1C)C1CCOCC1
IC50 [1]: 11 nM
IC50 [2]: 0.5 nM

CCN(c1cc2occc2c(C(=O)NCc2c(C)cc(C)[nH]c2=O)c1C)C1CCOCC1
IC50 [1]: 240 nM
IC50 [2]: 4 nM

CCN(c1cc2occc2c(C(=O)NCc2c(OC)cc(C)[nH]c2=O)c1C)C1CCOCC1
IC50 [1]: 20 nM
IC50 [2]: 4 nM

CCN(c1cc2oc(C#N)cc2c(C(=O)NCc2c(OC)cc(C)[nH]c2=O)c1C)C1CCOCC1
IC50 [1]: 17 nM
IC50 [2]: 0.8 nM

CCc1c(N(CC)C2CCOCC2)cc2oc(CN3CCOCC3)cc2c1C(=O)NCc1c(OC)cc(C)[nH]c1=O
IC50 [1]: 3 nM
Stability [3]: Stable
Stability [4]: Stable
IC50 [2]: 7.8 nM

CCc1c(N(CC)C2CCOCC2)cc2oc(CN3CCN(C)CC3)cc2c1C(=O)NCc1c(OC)cc(C)[nH]c1=O
IC50 [1]: 8 nM
Stability [3]: Stable
Stability [4]: Stable
IC50 [2]: 0.1 nM

CCc1c(N(CC)C2CCOCC2)cc2oc(CN3CCOCC3)cc2c1C(=O)NCc1c(C)cc(C)[nH]c1=O
IC50 [1]: 14 nM
Stability [3]: Stable
Stability [4]: Stable
IC50 [2]: 4.6 nM

CCc1c(N(CC)C2CCOCC2)cc2oc(C3CCN(C)CC3)cc2c1C(=O)NCc1c(C)cc(C)[nH]c1=O
IC50 [1]: 7 nM
half-life [5]: > 1 h
half-life [6]: > 1 h
AUC(0-t) [7]: 439 ng·h/mL
IC50 [2]: 6.1 nM

CCc1c(N(CC)C2CCOCC2)cc2oc(CN3CCCCC3)cc2c1C(=O)NCc1c(OC)cc(C)[nH]c1=O
IC50 [1]: 2 nM
Stability [3]: Stable
Stability [4]: Stable
IC50 [2]: 6.4 nM

CCN(c1cc2oc(C)cc2c(C(=O)NCc2c(OC)cc(C)[nH]c2=O)c1C)C1CCOCC1
IC50 [1]: 14 nM
IC50 [2]: 2.9 nM

CCN(c1cc2oc(Cl)cc2c(C(=O)NCc2c(OC)cc(C)[nH]c2=O)c1C)C1CCOCC1
IC50 [1]: 21 nM
IC50 [2]: 0.4 nM

CCN(c1cc2occ(C)c2c(C(=O)NCc2c(OC)cc(C)[nH]c2=O)c1C)C1CCOCC1
IC50 [1]: 1300 nM
IC50 [2]: 5.9 nM

CCN(c1cc2sccc2c(C(=O)NCc2c(C)cc(C)[nH]c2=O)c1C)C1CCOCC1
IC50 [1]: 1830 nM
IC50 [2]: 6 nM

CCN(c1cc2oc(C(F)(F)F)cc2c(C(=O)NCc2c(OC)cc(C)[nH]c2=O)c1C)C1CCOCC1
IC50 [1]: 17 nM
IC50 [2]: 2.7 nM

CCN(c1cc2oc(C)cc2c(C(=O)NCc2c(C)cc(C)[nH]c2=O)c1C)C1CCOCC1
IC50 [1]: 21 nM
IC50 [2]: 3.8 nM

CCN(c1cc(C(=O)NCc2c(OC)cc(C)[nH]c2=O)c2ccoc2c1)C1CCOCC1
IC50 [1]: > 5000 nM
IC50 [2]: 331 nM

CCc1c(N(CC)C2CCOCC2)cc2oc(C3CCN(C(C)C)CC3)cc2c1C(=O)NCc1c(C)cc(C)[nH]c1=O
IC50 [1]: 6 nM
half-life [5]: > 0.5 h
half-life [6]: > 0.5 h
Cmax [8]: 93 ng/mL
AUC(0-t) [9]: 239 ng·h/mL
half-life [10]: 1 h
CL/F [11]: 287 mL/min/kg
Vd/F [12]: 24.1 L/kg
MRT inf [13]: 3 h
bioavailability [14]: 9%
AUC(0-t) [15]: 325 ng·h/mL
Vz/F [16]: 2.556 L/kg
MRT inf [17]: 1 h
Cmax [18]: 257 ng/mL
AUC(0-t) [7]: 774 ng·h/mL
half-life [19]: 1.3 h
CL/F [20]: 202 mL/min/kg
Vd/F [21]: 21.9 L/kg
MRT inf [22]: 2.7 h
bioavailability [23]: 16%
AUC(0-t) [24]: 483 ng·h/mL
Vz/F [25]: 3.679 L/kg
MRT inf [26]: 1.3 h
fraction unbound [27]: 0.061
fraction unbound [28]: 0.06
fraction unbound [29]: 0.073
IC50 [30]: 8 nM
inhibition [30]: Dose-dependent effect
IC50 [31]: 55 nM
TGI [32]: Dose-dependent effect
inhibition in vivo at 10 mg/kg [33]: 28%
inhibition in vivo at 30 mg/kg [34]: 83%
inhibition in vivo at 100 mg/kg ([35]; 480 h, read-out: TGI): 97%
Activity [36]: Non-Toxic

CCN(c1cc2occc2c(C(=O)NCc2c(C(F)(F)F)cc(C)[nH]c2=O)c1C)C1CCOCC1
IC50 [1]: 3300 nM
IC50 [2]: 4.6 nM

CCN(c1cc2occc2c(C(=O)NCc2c(OC)cc(C)[nH]c2=O)c1C(F)(F)F)C1CCOCC1
IC50 [2]: 2000 nM

CCc1c(N(CC)C2CCOCC2)cc2occc2c1C(=O)NCc1c(OC)cc(C)[nH]c1=O
IC50 [1]: 15 nM
IC50 [2]: 3.3 nM

CCN(c1cc2occc2c(C(=O)NCc2ccc(C)[nH]c2=O)c1Cl)C1CCOCC1
IC50 [1]: 150 nM
IC50 [2]: 6.5 nM

CCc1cc(C)[nH]c(=O)c1CNC(=O)c1c(C)c(N(CC)C2CCOCC2)cc2occc12
IC50 [1]: 220 nM
IC50 [2]: 0.6 nM

CCN(c1cc2oc(F)cc2c(C(=O)NCc2c(OC)cc(C)[nH]c2=O)c1C)C1CCOCC1
IC50 [1]: 160 nM
IC50 [2]: 4.1 nM

CCN(c1cc(-c2ccc(CN3CCOCC3)cc2)cc(C(=O)NCc2c(C)cc(C)[nH]c2=O)c1C)C1CCOCC1 [TAZEMETOSTAT]
IC50 [1]: 38 nM
TGI [35]: Active
Activity [36]: Non-Toxic
